Test [1] concerns the target Recombinant RIPK2 protein (Homo sapiens, UniProt O43353). Description: RIPK2 enzyme assay. It counts as biochemical. The note with it: for selectivity for RIPK2 versus ALK2: ratio of ALK2 to RIPK2 kinase IC50. A digest of the protocol:
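Started with solution of 100 μM ATP + 1 mg/ml RS repeat peptide, 2 h RT; ADP-Glo luminescence. IC50 by non-linear regression. ALK2: human enzyme, casein 1 mg/mL, γ-33ATP 10 μM, 10 nM–100 μM compound, 30 min, 33P-casein.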

The next test concerns U2OS/NOD2 cells. To be noted: cited from earlier work.
Test [2] has as its system RAW264.7 macrophages. The note with it: cited from earlier work.
Test [3] concerns XIAP-mediated RIPK2 ubiquitination. The note with it: cited from earlier work.
The next test deals with GST-BIR2-cIAP1 and RIPK2. The note with it: cited from earlier work.
Test [4] concerns HEK293 cell line expressing hNOD2 and NFκB-SEAP reporter. Description: Human NOD2 signaling HEKBlue reporter assay. It is filed as cell-based. To be noted: read-out: RIPK2/NOD2 Cell Assay IC50, HEKBlue, 1 ng/mL L18-MDP, mean of two or three determinations ± standard deviation, NI: No inhibition up to 10 μM. A digest of the protocol: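 Cells seeded at 7.5-15x10^3 per well; after 24–48 h switched to HEKBlue detection medium and given an 11-point dose range of test compound together with the stimulant. SEAP read as absorbance at 620 nm after 7–9 h. Media-only background subtracted; % inhibition relative to DMSO/L18-MDP controls; IC50 by non-linear regression.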
Background: Reporter assays use an easily measured gene product as a stand-in for the process of interest.

Test [5] concerns RAW264.7 macrophages. It is filed as cell-based. The note with it: at 1 μM; data not shown.

Each structure is given as a SMILES string. Bounds are passed on as bounds.

Recombinant RIPK2 protein, sequence (O43353 whole entry): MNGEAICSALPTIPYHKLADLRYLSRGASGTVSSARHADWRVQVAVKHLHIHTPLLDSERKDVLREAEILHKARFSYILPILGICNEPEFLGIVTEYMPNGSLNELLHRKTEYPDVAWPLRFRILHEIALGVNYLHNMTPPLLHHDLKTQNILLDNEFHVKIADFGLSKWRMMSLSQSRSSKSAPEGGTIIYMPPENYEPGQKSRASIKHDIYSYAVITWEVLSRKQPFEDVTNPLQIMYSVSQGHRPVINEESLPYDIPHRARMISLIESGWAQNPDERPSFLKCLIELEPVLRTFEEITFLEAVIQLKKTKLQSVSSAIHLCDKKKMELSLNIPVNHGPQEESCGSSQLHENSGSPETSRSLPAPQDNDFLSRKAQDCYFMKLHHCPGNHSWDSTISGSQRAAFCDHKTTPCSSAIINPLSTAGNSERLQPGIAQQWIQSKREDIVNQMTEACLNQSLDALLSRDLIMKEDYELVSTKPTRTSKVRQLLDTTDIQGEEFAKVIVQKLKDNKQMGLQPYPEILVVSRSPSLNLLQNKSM

Take `CCCS(=O)(=O)Nc1cc(-c2cc(-c3ccc(N4CCNCC4)cc3)cnc2N)ccc1OC` [Compound 18m, N-(5-(2-Amino-5-(4-(piperazin-1-yl)phenyl)pyridin-3-yl)-2-methoxyphenyl)propane-1-sulfonamide]: in test [1], the IC50 was found to be 0.041 ± 0.019 µM and the “selectivity for RIPK2 versus ALK2” value came out at 86 fold.
On to `CCCS(=O)(=O)Nc1cc(-c2cc(-c3ccc(N4CCNCC4)cc3)cnc2N)cc(OC)c1OC` [Compound 18p, N-(5-(2-Amino-5-(4-(piperazin-1-yl)phenyl)pyridin-3-yl)-2,3-dimethoxyphenyl)propane-1-sulfonamide], for which, in the test with U2OS/NOD2 cells, the “inhibition of L18-MDP-induced CXCL8 production” value is listed as “efficient inhibition”. For the same compound, the “inhibition of L18-MDP-induced TNFα release” value with RAW264.7 macrophages [2] is given as “efficient inhibition”. For the same compound, the “XIAP-mediated RIPK2 ubiquitination” value in test [3] is reported as “blocked”. Besides, the “interaction between GST-BIR2-cIAP1 and RIPK2” value with GST-BIR2-cIAP1 and RIPK2 is “interfered”.
Take `CCCS(=O)(=O)Nc1cc(-c2cc(-c3ccc(S(C)(=O)=O)cc3)cnc2N)ccc1OC` [Compound 18ad, N-(5-(2-Amino-5-(4-(methylsulfonyl)phenyl)pyridin-3-yl)-2-methoxyphenyl)propane-1-sulfonamide]: the IC50 in test [4] was greater than 10 µM.
On the same count and under the same terms, for `CCCS(=O)(=O)Nc1cc(-c2cc(-c3ccccc3S(C)(=O)=O)cnc2N)ccc1OC` [Compound 18ab, N-(5-(2-Amino-5-(2-(methylsulfonyl)phenyl)pyridin-3-yl)-2-methoxyphenyl)propane-1-sulfonamide] the value was greater than 10 µM; for `COc1cc(-c2cc(-c3ccc(N4CCNCC4)cc3)cnc2C)cc(OC)c1OC` [Compound 9a, reference compound], greater than 10 µM; for `CCCS(=O)(=O)Nc1cc(-c2cc(-c3ccc(N4CCNCC4)cc3)cnc2N)cc(OCC)c1OC` [Compound 18q, N-(5-(2-Amino-5-(4-(piperazin-1-yl)phenyl)pyridin-3-yl)-3-ethoxy-2-methoxyphenyl)propane-1-sulfonamide], greater than 10 µM.
`CCCS(=O)(=O)Nc1cc(-c2cc(-c3ccc(N4CCNCC4)cc3)cnc2N)cc(F)c1OC` [Compound 18t, N-(5-(2-Amino-5-(4-(piperazin-1-yl)phenyl)pyridin-3-yl)-3-fluoro-2-methoxyphenyl)propane-1-sulfonamide]: the “block of RIPK1 and RIPK3 dependent necroptosis” value in the test with RAW264.7 macrophages [5] is “did not block”. Further, the “inhibition of L18-MDP-induced CXCL8 production” value in the test with U2OS/NOD2 cells is “efficient inhibition”. Also, the “selectivity for RIPK2 versus ALK2” value in test [1] is reported as greater than 20 fold. In addition, the “inhibition of L18-MDP-induced TNFα release” value in the test with RAW264.7 macrophages [2] was “efficient inhibition”. In test [3], the “XIAP-mediated RIPK2 ubiquitination” value is listed as “blocked”. Besides, in the test with GST-BIR2-cIAP1 and RIPK2, the “interaction between GST-BIR2-cIAP1 and RIPK2” value is “interfered”.
As to `CCCS(=O)(=O)Nc1cc(-c2cc(-c3ccc(N4CCNCC4)cc3)cnc2N)ccc1O` [Compound 18n, N-(5-(2-Amino-5-(4-(piperazin-1-yl)phenyl)pyridin-3-yl)-2-hydroxyphenyl)propane-1-sulfonamide], in test [4], the IC50 is greater than 5 µM.

The values above are taken from article PMC7338260 (European journal of medicinal chemistry, 2020).
